Test results as given in ChEMBL document CHEMBL4732237, “Discovery of 4-alkoxy-2-aryl-6,7-dimethoxyquinolines as a new class of topoisomerase I inhibitors endowed with potent in vitro anticancer activity” (2021).

Experiments:
Type in all cases: functional
MDA-MB-435 = test: Growth inhibition of human MDA-MB-435 cells incubated for 48 hrs by sulforhodamine B assay
Outline: (§1)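 NCI five-dose screen covering 0.01–100 µM, prepared as 10-fold or ½-log dilutions from DMSO stock. Cells in RPMI 1640 with 5% FBS were exposed for 48 h at 37 °C after 24 h preincubation. Adherent cells were fixed with TCA (final 10%) and suspension cells were settled before fixing. Stain was SRB, read at 515 nm. GI50 = 50% reduction in net protein increase versus control, with Tz taken at drug addition.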

SK-OV-3 [1] = test: Growth inhibition of human SK-OV-3 cells incubated for 48 hrs by sulforhodamine B assay
Outline: (§2)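 NCI five-dose screen (0.01–100 µM; five concentrations plus control). Cells grown in RPMI 1640/5% FBS/2 mM L-glutamine and preincubated 24 h, with time-zero plates TCA-fixed. Drug exposure 48 h at 37 °C, followed by SRB protein staining and reading at 515 nm. GI50 is the concentration at [(Ti-Tz)/(C-Tz)]×100 = 50.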

SK-MEL-5 = test: Growth inhibition of human SK-MEL-5 cells at 10 uM incubated for 48 hrs by sulforhodamine B assay relative to control; settings: read-out: GI
Outline: (§3)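 NCI one-dose screen. Cells grown in RPMI 1640 with 5% FBS and 2 mM L-glutamine, plated and incubated 24 h at 37 °C, 5% CO2. DMSO-dissolved drug added, then 48 h further incubation. Adherent cells fixed with cold TCA, suspension cells fixed after settling. Stained with 0.4% SRB, absorbance read at 515 nm. Reported as percent growth relative to no-drug control and time-zero cell number.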

MCF7 = test: Growth inhibition of human MCF7 cells incubated for 48 hrs by sulforhodamine B assay; outline: as §1
SN12C [2] = test: Growth inhibition of human SN12C cells incubated for 48 hrs by sulforhodamine B assay; outline: as §2
SN12C [3] = test: Growth inhibition of human SN12C cells at 10 uM incubated for 48 hrs by sulforhodamine B assay relative to control; settings: read-out: GI; outline: as §3
KM12 [4] = test: Growth inhibition of human KM12 cells at 10 uM incubated for 48 hrs by sulforhodamine B assay relative to control; settings: read-out: GI
Outline: (§4)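 NCI-60 single-dose screen. Cells were grown in RPMI 1640 with 5% FBS and 2 mM L-glutamine and plated 24 h before drug addition. Compound was added at one concentration in DMSO-derived medium and incubated for 48 h at 37 °C in 5% CO2. Read-out was SRB protein stain at 515 nm. Result is percent growth versus the no-drug control and the time-zero cell count; values below 0 indicate lethality.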

HCT-15 = test: Growth inhibition of human HCT-15 cells incubated for 48 hrs by sulforhodamine B assay; outline: as §1
SK-OV-3 [5] = test: Growth inhibition of human SK-OV-3 cells at 10 uM incubated for 48 hrs by sulforhodamine B assay relative to control; settings: read-out: GI; outline: as §3
SNB-75 = test: Growth inhibition of human SNB-75 cells incubated for 48 hrs by sulforhodamine B assay; outline: as §2
SF-539 = test: Growth inhibition of human SF-539 cells at 10 uM incubated for 48 hrs by sulforhodamine B assay relative to control; settings: read-out: GI; outline: as §3
A549 = test: Growth inhibition of human A549 cells incubated for 48 hrs by sulforhodamine B assay; outline: as §1
OVCAR-8 = test: Growth inhibition of human OVCAR-8 cells incubated for 48 hrs by sulforhodamine B assay; outline: as §2
A498 [6] = test: Growth inhibition of human A498 cells at 10 uM incubated for 48 hrs by sulforhodamine B assay relative to control; settings: read-out: GI
Outline: (§5)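 NCI one-dose screen across a 59-line panel. Cells were grown in RPMI 1640 with 5% FBS and 2 mM L-glutamine, plated and pre-incubated 24 h, then exposed to drug for 48 h at 37 °C, 5% CO2. Adherent cells were fixed with cold TCA (10% final), stained with 0.4% SRB in 1% acetic acid and read at 515 nm. Result is percent growth relative to no-drug control and time-zero cell count.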

MDA-MB-231 = test: Growth inhibition of human MDA-MB-231 cells incubated for 48 hrs by sulforhodamine B assay; outline: as §1
SNB-19 = test: Growth inhibition of human SNB-19 cells incubated for 48 hrs by sulforhodamine B assay; outline: as §2
TK-10 [7] = test: Growth inhibition of human TK-10 cells at 10 uM incubated for 48 hrs by sulforhodamine B assay relative to control; settings: read-out: GI; outline: as §5
DU-145 = test: Growth inhibition of human DU-145 cells incubated for 48 hrs by sulforhodamine B assay; outline: as §1
UACC-62 = test: Growth inhibition of human UACC-62 cells incubated for 48 hrs by sulforhodamine B assay
Outline: (§6)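 NCI five-dose assay, with drug stocks in DMSO diluted in medium to five concentrations (10-fold or ½-log series). Cells in RPMI 1640/5% FBS were pre-incubated 24 h, and time-zero plates were TCA-fixed at drug addition. After 48 h at 37 °C, cells were TCA-fixed, SRB-stained and read at 515 nm. GI50 is from [(Ti-Tz)/(C-Tz)]×100 = 50, TGI from Ti = Tz, and LC50 from [(Ti-Tz)/Tz]×100 = -50.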

COLO 205 = test: Growth inhibition of human COLO 205 cells incubated for 48 hrs by sulforhodamine B assay; outline: as §1
HOP-62 [8] = test: Growth inhibition of human HOP-62 cells incubated for 48 hrs by sulforhodamine B assay; outline: as §1
T47D = test: Growth inhibition of human T47D cells at 10 uM incubated for 48 hrs by sulforhodamine B assay relative to control; settings: read-out: GI; outline: as §5
TK-10 [9] = test: Growth inhibition of human TK-10 cells incubated for 48 hrs by sulforhodamine B assay; outline: as §6
NCI-H322M = test: Growth inhibition of human NCI-H322M cells incubated for 48 hrs by sulforhodamine B assay; outline: as §2
UACC-257 = test: Growth inhibition of human UACC-257 cells at 10 uM incubated for 48 hrs by sulforhodamine B assay relative to control; settings: read-out: GI; outline: as §5
SK-MEL-28 = test: Growth inhibition of human SK-MEL-28 cells at 10 uM incubated for 48 hrs by sulforhodamine B assay relative to control; settings: read-out: GI; outline: as §3
A498 [10] = test: Growth inhibition of human A498 cells incubated for 48 hrs by sulforhodamine B assay; outline: as §6
EKVX = test: Growth inhibition of human EKVX cells incubated for 48 hrs by sulforhodamine B assay; outline: as §1
RXF 393 = test: Growth inhibition of human RXF 393 cells at 10 uM incubated for 48 hrs by sulforhodamine B assay relative to control; settings: read-out: GI; outline: as §3
KM12 [11] = test: Growth inhibition of human KM12 cells incubated for 48 hrs by sulforhodamine B assay; outline: as §1
HOP-62 [12] = test: Growth inhibition of human HOP-62 cells at 10 uM incubated for 48 hrs by sulforhodamine B assay relative to control; settings: read-out: GI; outline: as §4
K562 = test: Growth inhibition of human K562 cells incubated for 48 hrs by sulforhodamine B assay; outline: as §1
Hs-578T = test: Growth inhibition of human HS-578T cells incubated for 48 hrs by sulforhodamine B assay; outline: as §1
NCI-H522 = test: Growth inhibition of human NCI-H522 cells at 10 uM incubated for 48 hrs by sulforhodamine B assay relative to control; settings: read-out: GI; outline: as §3

SMILES	GI50 (MDA-MB-435) [nM]	GI50 (SK-OV-3 [1]) [nM]	GI50 (MCF7) [nM]	GI50 (SN12C [2]) [nM]	GI50 (HCT-15) [nM]	GI50 (SNB-75) [nM]	GI50 (A549) [nM]	GI50 (OVCAR-8) [nM]	GI50 (MDA-MB-231) [nM]	GI50 (SNB-19) [nM]	GI50 (DU-145) [nM]	GI50 (UACC-62) [nM]	GI50 (COLO 205) [nM]	GI50 (HOP-62 [8]) [nM]	GI50 (TK-10 [9]) [nM]	GI50 (NCI-H322M) [nM]	GI50 (A498 [10]) [nM]	GI50 (EKVX) [nM]	GI50 (KM12 [11]) [nM]	GI50 (K562) [nM]	also measured
COc1cc2nc(-c3ccc(Cl)cc3)cc(OCCCN3CCC(O)CC3)c2cc1OC	2050	3170	1600	1260	763	1760	2200	2000	665	3190	2780	1900	532	1980	2140	3220	1520	1330	3130	1630	inhibition of growth at 10 µM (SK-MEL-5): 62%; inhibition of growth at 10 µM (SN12C [3]): 62%; inhibition of growth at 10 µM (KM12 [4]): 62%; inhibition of growth at 10 µM (SK-OV-3 [5]): 62%; inhibition of growth at 10 µM (SF-539): 62%; inhibition of growth at 10 µM (A498 [6]): 62%; inhibition of growth at 10 µM (TK-10 [7]): 62%; inhibition of growth at 10 µM (T47D): 62%; inhibition of growth at 10 µM (UACC-257): 62%; inhibition of growth at 10 µM (SK-MEL-28): 62%; inhibition of growth at 10 µM (RXF 393): 62%; inhibition of growth at 10 µM (HOP-62 [12]): 62%; GI50 (Hs-578T): 1910 nM; inhibition of growth at 10 µM (NCI-H522): 62%
COc1cc2nc(-c3ccc(Cl)cc3)cc(OCCCN3CCCC3)c2cc1OC	2720	2420	1330	914	567	1730	1520	1190	907	3140	2150	2030	459	1380	2330	3360	2190	1210	2460	1060	inhibition of growth at 10 µM (SK-MEL-5): 62%; inhibition of growth at 10 µM (SN12C [3]): 62%; inhibition of growth at 10 µM (KM12 [4]): 62%; inhibition of growth at 10 µM (SK-OV-3 [5]): 62%; inhibition of growth at 10 µM (SF-539): 62%; inhibition of growth at 10 µM (A498 [6]): 62%; inhibition of growth at 10 µM (TK-10 [7]): 62%; inhibition of growth at 10 µM (T47D): 62%; inhibition of growth at 10 µM (UACC-257): 62%; inhibition of growth at 10 µM (SK-MEL-28): 62%; inhibition of growth at 10 µM (RXF 393): 62%; inhibition of growth at 10 µM (HOP-62 [12]): 62%; GI50 (Hs-578T): 1890 nM; inhibition of growth at 10 µM (NCI-H522): 62%
COc1cc2nc(-c3ccc(C(F)(F)F)cc3)cc(OCCCN3CCCC3)c2cc1OC	709	2550	976	673	416	1850	653	806	565	2770	1370	1380	401	1030	3240	6770	1580	982	1340	475	GI50 (Hs-578T): 1740 nM
